Results: PubChem BioAssay AID602434 (Sanford-Burnham Center for Chemical Genomics, 2012)

Target: CHO-CHOP luciferase reporter, UPR activation, luminescence
Assay: PERK-eIF2a-CHOP reporter activation – CHO-CHOP cells, luciferase luminescence, set 3, SAR follow-up (AID 602434)
In short: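 system = CHO cell line stably carrying CHOP-driven luciferase reporter | incubation = 16-18 h seeding, 6 h treatment at 37 °C | technique = Steady-Glo luminescence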

EC50 [nM] | Compound
435 | O=C(Nc1ccc(S(=O)(=O)N2CCC(F)CC2)cc1)c1ccc([N+](=O)[O-])o1
785 | O=C(Nc1ccc(S(=O)(=O)N2CCC(Cl)CC2)cc1)c1ccc([N+](=O)[O-])o1
761 | CC1CCN(S(=O)(=O)c2ccc(NC(=O)c3ccc([N+](=O)[O-])o3)cc2)CC1

The next lines start with the compound.

Compound | EC50 [nM]
CC1(C)CCN(S(=O)(=O)c2ccc(NC(=O)c3ccc([N+](=O)[O-])o3)cc2)CC1 | 765
CC(C)(C)C1CCN(S(=O)(=O)c2ccc(NC(=O)c3ccc([N+](=O)[O-])o3)cc2)CC1 | 652
O=C(Nc1ccc(S(=O)(=O)N2CCCCC2)cc1)c1ccc([N+](=O)[O-])o1 | 741
